Results on five molecules are retold here after ChEMBL document CHEMBL4665801, “Pyrazole-Based Lactate Dehydrogenase Inhibitors with Optimized Cell Activity and Pharmacokinetic Properties” (J Med Chem, 2020).

SMILES strings stand for the structures. The source made the active and inactive calls. The rule behind the calls is not given here.

The nature of series [1]: Terminal half life in CD-1 mouse at 10 mg/kg, iv and measured up to 24 hrs by LC/MS-MS analysis. The class given is ADME, organism-based. The settings on record: in vivo. In a few lines: (§1)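 Male CD1 mice, about 6–8 weeks old and 20–30 g, received 10 mg/kg IV in 0.1 M NaOH in PBS adjusted to pH 7–8.5, made fresh on the day of dosing. Three mice per cohort. Blood was taken from the dorsal metatarsal vein at 5, 15, 30 min and 1, 2, 4, 8, 12, 24 h into heparin tubes. Plasma was spun at 4 °C, stored at –75 °C and analysed by LC–MS/MS. For IV dosing Cmax = C0.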

The nature of series [2]: Volume of distribution at steady state in CD-1 mouse at 10 mg/kg, iv and measured up to 24 hrs by LC/MS-MS analysis. Type of series: ADME, organism-based. The note with it: in vivo. In a few lines:
as §1

Series [3] can be described thus: AUClast in CD-1 mouse at 10 mg/kg, iv and measured up to 24 hrs by LC/MS-MS analysis. Type of series: ADME, organism-based. The arrangement: route intravenous, dose 10 mg/kg, time <=24. The note with it: in vivo. In a few lines:
as §1

A short description of series [4]: Cmax in CD-1 mouse at 10 mg/kg, iv and measured up to 24 hrs by LC/MS-MS analysis. The class given is ADME, organism-based. Set-up: route intravenous, dose 10 mg/kg, time <=24. The note with it: in vivo. The method in brief: as §1
In the next series the test system is A673. As to the kind of experiment: Cytotoxicity against human A673 cells assessed as reduction in cell viability after 48 hrs by CellTiter-Glo assay. The note with it: A673, 48 h. Type of series: functional, cell-based. (In general: Cellular ATP, detected with luciferase, serves as a proxy for viable cell number.)
Series [5] has as its target L-lactate dehydrogenase B chain (Homo sapiens) (UniProt P07195). Nature of the series: Inhibition of recombinant human LDHB using sodium pyruvate as substrate preincubated for 5 mins followed by diaphorase/resazurin addition and measured after 20 mins by fluorescence based assay.
The nature of series [6]: Cmax in CD-1 mouse at 50 mg/kg, po and measured up to 24 hrs by LC/MS-MS analysis. The class given is ADME, organism-based. The arrangement: route oral, dose 50 mg/kg, time <=24. The settings on record: in vivo. In a few lines: (§2)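 Male CD1 mice, about 6–8 weeks old and 20–30 g, were dosed PO at 40 or 50 mg/kg in 0.1 M NaOH in PBS, pH 7–8.5, prepared the same day. Three mice per cohort. Dorsal metatarsal vein blood was collected into heparin at 15, 30 min and 1, 2, 4, 8, 12, 24 h. Plasma was spun at 4 °C, frozen at –75 °C and quantified by LC–MS/MS.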

For series [7], the target named is T1, L-lactate dehydrogenase A chain (Homo sapiens, UniProt P00338). Nature of the series: Inhibition of LDHA in human MIA PaCa-2 cells assessed as decrease in lactate production incubated for 2 hrs by lactate oxidase-coupled fluorescence based assay. Type of series: cell-based.
In series [8] the target is T1, L-lactate dehydrogenase A chain. Nature of the series: Inhibition of LDHA in human A673 cells assessed as decrease in lactate production incubated for 2 hrs by lactate oxidase-coupled fluorescence based assay. Type of series: cell-based.
A short description of series [9]: Terminal half life in CD-1 mouse at 50 mg/kg, po and measured up to 24 hrs by LC/MS-MS analysis. The settings on record: in vivo. The class given is ADME, organism-based. In a few lines:
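Male CD1 mice, about 6–8 weeks old and 20–30 g, were dosed PO at 40 or 50 mg/kg in 0.1 M NaOH in PBS, pH 7–8.5, prepared the same day. Three mice per cohort. Plasma was spun at 4 °C, frozen at –75 °C and quantified by LC–MS/MS.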

In series [10] the target is T1, L-lactate dehydrogenase A chain. Nature of the series: Inhibition of GS[HiBiT]GS-tagged LDHA (unknown origin) expressed in HEK-293T cells measured after 1 hr by […]. Type of series: cell-based. In a few lines: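 HEK293T cells were transiently transfected for 24 h with CMV-driven LDHA carrying a C-terminal GS[HiBiT]GS tag, then reseeded at 2500 cells/well in DPBS with Ca/Mg and 1 g/L glucose. […] Cells were lysed with NP40, and 11S (100 nM final) plus furimazine was added.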
For orientation: HiBiT is a short tag that completes a luciferase, so light tracks the accessible tagged protein.

Series [11] is described as follows: AUClast in CD-1 mouse at 50 mg/kg, po and measured up to 24 hrs by LC/MS-MS analysis. The class given is ADME, organism-based. The arrangement: route oral, dose 50 mg/kg, time <=24. The note with it: in vivo. In a few lines:
as §2

Series [12] has as its target T1, L-lactate dehydrogenase A chain. As to the kind of experiment: Inhibition of recombinant human LDHA using sodium pyruvate as substrate preincubated for 5 mins followed by diaphorase/resazurin addition and measured after 20 mins by fluorescence based assay. In general terms: Resazurin is reduced to fluorescent resorufin, in cell work by metabolically active cells.

A further series is filed under the species Sus scrofa. Nature of the series: Inhibition of porcine heart MDH using malic acid as substrate preincubated for 10 mins followed by substrate addition and measured after 5 mins by resazurin based fluorescence based assay. The settings on record: time 15.0 min.
Series [13] in a line: Oral bioavailability in CD-1 mouse at 50 mg/kg and measured up to 24 hrs by LC/MS-MS analysis. Type of series: ADME, organism-based. The note with it: in vivo. In a few lines:
as §2

A further series concerns MIA PaCa-2. As to the kind of experiment: Cytotoxicity against human MIA PaCa-2 cells assessed as reduction in cell viability after 48 hrs by CellTiter-Glo assay. Type of series: functional, cell-based. The settings on record: MIA PaCa-2, 48 h.

Chain of L-lactate dehydrogenase B chain (Homo sapiens) (P07195 2-334 limits assumed): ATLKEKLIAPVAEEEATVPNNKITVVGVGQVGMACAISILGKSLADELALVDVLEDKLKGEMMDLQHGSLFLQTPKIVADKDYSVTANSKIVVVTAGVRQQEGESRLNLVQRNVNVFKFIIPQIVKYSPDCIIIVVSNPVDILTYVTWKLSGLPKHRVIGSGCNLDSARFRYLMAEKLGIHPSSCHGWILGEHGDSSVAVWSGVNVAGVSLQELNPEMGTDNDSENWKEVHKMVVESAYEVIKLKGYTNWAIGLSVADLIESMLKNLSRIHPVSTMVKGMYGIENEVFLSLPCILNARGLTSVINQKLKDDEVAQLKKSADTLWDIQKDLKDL

With `NS(=O)(=O)c1ccc(Cc2c(-c3cccc(-c4ccccc4)c3)nn(-c3nc(C(=O)O)cs3)c2CC2CC2)cc1`, the “beta t1/2” value in [1] was determined as 0.85 h.

`Cc1ccc(C#Cc2cccc(-c3nn(-c4nc(C(=O)O)cs4)c(CCC4CC4)c3Cc3ccc(S(N)(=O)=O)c(F)c3)c2)s1`: the Vdss – broadly, a proportionality between amount in the body and measured concentration, not a real space – in series [2] stood at 1.47 L/kg. The AUClast in series [3] was found to be 9600 ng·h/mL; in [11], 20030 ng·h/mL. For the same molecule, the results for the Cmax in [4] and in [6] were 58200 ng/mL and 6850 ng/mL, respectively. The IC50 (in general, the concentration needed to halve the response being measured) with A673 was 187 nM; in series [7], 172 nM; in series [8] it was 174 nM; in series [10], 152 nM; in series [12], 117 nM. The inhibition entry in series [5] was “Active”. Moreover, the “beta t1/2” value in series [1] was 5.8 h; in series [9], 3.7 h. Besides, in the series filed under Sus scrofa, the inhibition result was “inactive”. This molecule yielded a F in [13] of 42%.

As for `Cc1ncc(C#Cc2cc(-c3nn(-c4nc(C(=O)O)cs4)c(CC4CC4)c3Cc3ccc(S(N)(=O)=O)c(F)c3)ccc2F)s1`, in [2], the Vdss is 13.9 L/kg. Moreover, the results for the AUClast in [3] and in [11] were 1820 ng·h/mL and 3440 ng·h/mL, respectively. For the same molecule, the IC50 in the series with MIA PaCa-2 amounted to 488 nM; in the series on A673, 569 nM; in series [7] it was 867 nM; in [8], 937 nM; in [12], 33 nM. Moreover, the Cmax (usually the highest concentration seen after dosing) in series [4] was determined as 5500 ng/mL; in [6] it was 1820 ng/mL. The inhibition result in series [5] was “Active”. Further, the “beta t1/2” value in [1] was determined as 5.75 h; in [9], 3.2 h. Further, the inhibition result in the series listed under Sus scrofa is “inactive”. Besides, in series [13], the F is recorded as 38%.

As to `Cc1ccc(C#Cc2cc(-c3nn(-c4nc(C(=O)O)cs4)c(CC4CC4)c3Cc3ccc(S(N)(=O)=O)c(F)c3)ccc2F)o1`, the Vdss in series [2] was 10.3 L/kg. For the same molecule, the AUClast stood at 2320 ng·h/mL in series [3] and 13520 ng·h/mL in [11]. The figures for the Cmax in [4] and in series [6] were 4770 ng/mL and 1260 ng/mL, respectively. Also, in series [5], the inhibition entry was “Active”. The “beta t1/2” value in series [1] came to 5.1 h; in [9], 10.7 h. Moreover, the IC50 came out at 547 nM in series [7], 544 nM in [8], 79 nM in series [10] and 47 nM in series [12]. Also, in the series listed under Sus scrofa, the inhibition entry is “inactive”. The molecule also returned a F in series [13] of 106%.

Take `Cc1ccc(C#Cc2cccc(-c3nn(-c4nc(C(=O)O)cs4)c(CC4CC4)c3Cc3ccc(S(N)(=O)=O)c(F)c3)c2)o1`: the Vdss in series [2] came to 12.5 L/kg. For the same molecule, the AUClast was determined as 2280 ng·h/mL in [3] and 10170 ng·h/mL in series [11]. The IC50 was determined as 296 nM in the series on MIA PaCa-2; 285 nM in the series with A673; 432 nM in series [7]; 450 nM in series [8]; 168 nM in series [10]; 36 nM in series [12]. The figures for the maximum concentration (Cmax) in series [4] and in [6] were 4570 ng/mL and 2280 ng/mL, respectively. Further, the inhibition result in series [5] was “Active”. The “beta t1/2” value turned out to be 5 h in series [1] and 3.7 h in series [9]. The inhibition entry in the series listed under Sus scrofa was “inactive”. For the same molecule, the F in series [13] stood at 89%.
